For assay [1], the system named is NF-κB. Description: Confirmatory kinetic screening, cell-based NF-κB FRET assay with LPS. Details: species or system human. Conditions: 12h incubation, 21 HTS actives.
The test system of assay [2] is NF-κB. The assay is described as follows: NF-κB activation using THP1-Blue NF-κB cells. The format is cell-based, human. Conditions: for EC50: read-out: EC50 NF-κB induction in the presence of LPS, with LPS (10 ng/mL), THP1-Blue NF-κB cells, SEAP; for EC50 / NF-κB activity (in words, SAR text to Table 1): 20h; for NF-κB activity (in words, SAR text to Table 1): compound alone, 5 μM. Put shortly:
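THP1-Blue NF-κB cells carry a stably integrated NF-κB-inducible SEAP. They were plated at 10^5 cells/well in RPMI with 10% FBS, penicillin, streptomycin and Normocin, then treated for 20 h with 5 μM test compound (0.5% DMSO final), alone or with LPS at 10 ng/mL. Supernatant SEAP was read colorimetrically at 630 nm. Signals were two-point normalized: baseline (vehicle or LPS) 100%, reference hit 200%.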

For a further assay, the system named is IL-8. Description: IL-8 release in THP-1 cells. The class given is cell-based, human. The following applies: 5 μM compound; for IL-8 induction with LPS: LPS 1 ng/mL, compared to Veh+LPS; for IL-8 induction, compound alone: without LPS, compared to Veh. Put shortly:
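THP-1 cells were exposed overnight to 5 μM test compound or vehicle (0.5% DMSO), with or without LPS at 1 ng/mL. Secreted IL-8 in a portion of the supernatant was quantified by ELISA.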

“Also recorded” adds a separate entry of the source.

Experimental findings from paper PMC8992012 (Bioorganic & medicinal chemistry, 2021) are described below.

By EC50 is commonly meant the midpoint of the concentration-response curve. As for `Cc1ccc(C)c(-c2csc(NC(=O)c3ccc(S(=O)(=O)N4CCCCC4)cc3)n2)c1` [Compound 1, N-(4-(2,5-dimethylphenyl)thiazol-2-yl)-4-(piperidin-1-ylsulfonyl)benzamide], the “NF-κB enhancement activity at 12h in the presence of LPS” value with NF-κB [1] is on record as “most potent”. Moreover, the EC50 in the assay on NF-κB [2] turned out to be 2.3 µM. In the assay with IL-8, the “IL-8 induction with LPS” value was “significantly enhanced” and the “IL-8 induction, compound alone” value is reported as “induced IL-8”.

Take `Cc1ccc(Br)c(-c2csc(NC(=O)c3ccc(S(=O)(=O)N4CCCCC4)cc3)n2)c1` [Compound 12d, N-(4-(2-bromo-5-methylphenyl)thiazol-2-yl)-4-(piperidin-1-ylsulfonyl)benzamide]: in the assay with NF-κB [2], the “NF-κB activity (in words, SAR text to Table 1)” value (shortened to “NF-κB activity”) was “active; also recorded: most active” and the EC50 is 4.5 µM. In the assay on IL-8, the “IL-8 induction with LPS” value is “significantly enhanced” and the “IL-8 induction, compound alone” value is on record as “induced IL-8”.

For `CCCC1CCN(S(=O)(=O)c2ccc(C(=O)Nc3nc(-c4cc(C)ccc4C)cs3)cc2)CC1` [Compound 54h, N-(4-(2,5-dimethylphenyl)thiazol-2-yl)-4-((4-propylpiperidin-1-yl)sulfonyl)benzamide], in the assay on NF-κB [2], the “NF-κB activity” value is “very potent; also recorded: most active” and the concentration giving a half-maximal response (EC50) worked out at 0.9 µM. In the assay with IL-8, the “IL-8 induction with LPS” value is “significantly enhanced” and the “IL-8 induction, compound alone” value is “induced IL-8”.

On to `CCCC#Cc1sc(NC(=O)c2ccc(S(=O)(=O)N3CCCCC3)cc2)nc1-c1cc(C)ccc1C` [Compound 18q, N-(4-(2,5-dimethylphenyl)-5-(pent-1-yn-1-yl)thiazol-2-yl)-4-(piperidin-1-ylsulfonyl)benzamide], for which, in the assay on NF-κB [2], the “NF-κB activity” value was “very potent; also recorded: most active” and the EC50 came out at 1.7 µM. Further, in the assay on IL-8, the “IL-8 induction with LPS” value is on record as “significantly enhanced” and the “IL-8 induction, compound alone” value is recorded as “induced IL-8”.

Turning to `Cc1ccc(C)c(-c2nnc(NC(=O)c3ccc(S(=O)(=O)N4CCCCC4)cc3)s2)c1` [Compound 18f, N-(5-(2,5-dimethylphenyl)-1,3,4-thiadiazol-2-yl)-4-(piperidin-1-ylsulfonyl)benzamide], the “NF-κB activity” value with NF-κB [2] is recorded as “none of these molecules that replaced the thiazole functionality was active”.

Regarding `Cc1ccc(C)c(-c2ccc(NC(=O)c3ccc(S(=O)(=O)N4CCCCC4)cc3)cn2)c1` [Compound 18d, N-(6-(2,5-dimethylphenyl)pyridin-3-yl)-4-(piperidin-1-ylsulfonyl)benzamide], in the assay with NF-κB [2], the “NF-κB activity” value is on record as “none of these molecules that replaced the thiazole functionality was active”.

As to `CCC#Cc1sc(NC(=O)c2ccc(S(=O)(=O)N3CCCCC3)cc2)nc1-c1cc(C)ccc1C` [Compound 18p, N-(5-(but-1-yn-1-yl)-4-(2,5-dimethylphenyl)thiazol-2-yl)-4-(piperidin-1-ylsulfonyl)benzamide], the “NF-κB activity” value with NF-κB [2] is “very potent”.

`C#Cc1ccc(C)c(-c2csc(NC(=O)c3ccc(S(=O)(=O)N4CCCCC4)cc3)n2)c1` [Compound 12t, N-(4-(5-ethynyl-2-methylphenyl)thiazol-2-yl)-4-(piperidin-1-ylsulfonyl)benzamide]: the “NF-κB activity” value with NF-κB [2] is “inactive”.

Take `Cc1ccc(C)c(Cc2csc(NC(=O)c3ccc(S(=O)(=O)N4CCCCC4)cc3)n2)c1` [Compound 12f, N-(4-(2,5-dimethylbenzyl)thiazol-2-yl)-4-(piperidin-1-ylsulfonyl)benzamide]: the “NF-κB activity” value in the assay with NF-κB [2] was “inactive”.

For the compound `CCCC#Cc1sc(NC(=O)c2ccc(S(=O)(=O)N3CCC(CCC)CC3)cc2)nc1-c1cc(C)ccc1Br` [Compound 61, N-(4-(2-bromo-5-methylphenyl)-5-(pent-1-yn-1-yl)thiazol-2-yl)-4-((4-propylpiperidin-1-yl)sulfonyl)benzamide], in the assay on NF-κB [2], the “NF-κB activity” value was “significant loss of activity”.

In the case of `Cc1ccc(C)c(-c2csc(NS(=O)(=O)c3ccc(C(=O)N4CCCCC4)cc3)n2)c1` [Compound 51, N-(4-(2,5-dimethylphenyl)thiazol-2-yl)-4-(piperidine-1-carbonyl)benzenesulfonamide], the “NF-κB activity” value in the assay with NF-κB [2] is “inactive”.

On to `Cc1ccc(C)c(-c2csc(NC(=O)c3ccc(S(=O)(=O)N4CCCCC4)nc3)n2)c1` [Compound 42b, N-(4-(2,5-dimethylphenyl)thiazol-2-yl)-6-(piperidin-1-ylsulfonyl)nicotinamide], for which the “NF-κB activity” value with NF-κB [2] was “loss of activity”.

With `CCCC#Cc1sc(NC(=O)c2ccc(S(=O)(=O)N3CCCCC3)cc2)nc1-c1cc(C)ccc1Br` [Compound 60, N-(4-(2-bromo-5-methylphenyl)-5-(pent-1-yn-1-yl)thiazol-2-yl)-4-(piperidin-1-ylsulfonyl)benzamide], the “NF-κB activity” value in the assay with NF-κB [2] is reported as “retained NF-κB activity”.

`Cc1ccc(N=[N+]=[N-])cc1-c1csc(NC(=O)c2ccc(S(=O)(=O)N3CCCCC3)cc2)n1` [Compound 63, N-(4-(5-azido-2-methylphenyl)thiazol-2-yl)-4-(piperidin-1-ylsulfonyl)benzamide]: in the assay with NF-κB [2] (in presence of LPS, compared to compound 1), the “NF-κB induction in the presence of LPS (in words, Fig. 6)” value is recorded as “retained activity”.

With `Cc1cc(C)cc(-c2csc(NC(=O)c3ccc(S(=O)(=O)N4CCCCC4)cc3)n2)c1` [Compound 12o, N-(4-(3,5-dimethylphenyl)thiazol-2-yl)-4-(piperidin-1-ylsulfonyl)benzamide], the “NF-κB activity” value with NF-κB [2] was “inactive”.

As for `CCN(CC)c1sc(NC(=O)c2ccc(S(=O)(=O)N3CCCCC3)cc2)nc1-c1cc(C)ccc1C` [Compound 18g, N-(5-(diethylamino)-4-(2,5-dimethylphenyl)thiazol-2-yl)-4-(piperidin-1-ylsulfonyl)benzamide], in the assay on NF-κB [2], the “NF-κB activity” value was “completely inactive”.

As for `Cc1ccc(C)c(-c2csc(NCc3ccc(S(=O)(=O)N4CCCCC4)cc3)n2)c1` [Compound 34a, 4-(2,5-dimethylphenyl)-N-(4-(piperidin-1-ylsulfonyl)benzyl)thiazol-2-amine], the “NF-κB activity” value in the assay on NF-κB [2] was “inactive”.

With `Cc1ccc(C)c(-c2csc(NC(=O)c3ccc(S(=O)(=O)NC4CCCCC4)cc3)n2)c1` [Compound 54e, 4-(N-cyclohexylsulfamoyl)-N-(4-(2,5-dimethylphenyl)thiazol-2-yl)benzamide], the activation at 5 µM in the assay on NF-κB [2] (Homo sapiens, 20 h, read-out: NF-κB SEAP Compound alone % Activation) was 100%. Also, the “NF-κB activity” value with NF-κB [2] is “inactive”.
